Values belong to the molecule of their own block, whether it stands above or below them.
Columns and labels:
14-3-3σ = target: T1, 14-3-3σ (Homo sapiens, UniProt P31947); assay: Intact MS conjugation of compound to 14-3-3σ; type: biochemical; settings: 14-3-3σ : cyclohexenone : NEM 1:10:10, overnight, 10 °C, BTP buffer pH 7
T1 sequence (P31947 1-231 limits assumed): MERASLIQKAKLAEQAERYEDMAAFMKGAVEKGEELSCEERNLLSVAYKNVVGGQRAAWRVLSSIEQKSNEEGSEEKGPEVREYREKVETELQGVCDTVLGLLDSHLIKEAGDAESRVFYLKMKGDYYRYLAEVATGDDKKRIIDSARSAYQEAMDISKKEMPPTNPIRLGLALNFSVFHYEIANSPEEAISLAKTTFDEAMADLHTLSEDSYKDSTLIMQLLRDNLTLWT
Method in brief: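 Recombinant full-length 14-3-3σ (8 μM) was incubated overnight with 10 eq. (80 μM) of compound, with or without peptide, in 20 mM BTP buffer at pH 7 and 10 °C. Protein species (unmodified, conjugated, crosslinked) were read from deconvoluted intact mass spectra and expressed as percentage conjugation or crosslinking.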

[1] = L-cysteine–maleimide conjugation; cited from earlier work
[2] = target: the peptide panel (mutated B-Raf peptides: +5 mutants and histidine scan); assay: fluorescence polarisation

conjugate formed on co-incubation of cyclohexenone and NEM (14-3-3σ): exclusively the 14-3-3σ–NEM conjugate
Molecule: CCN1C(=O)C=CC1=O [NEM, N-ethylmaleimide]

Molecule: O=C1C=CC(=O)N1 [maleimide]
reaction rate (k2) [1]: 17.6 ± 0.9 × 10^3 M^−1 s^−1

Kd [2]: 1.8 to 135 µM
B1: 14-3-3σ (natural protein)
chain: MERASLIQKAKLAEQAERYEDMAAFMKGAVEKGEELSCEERNLLSVAYKNVVGGQRAAWRVLSSIEQKSNEEGSEEKGPEVREYREKVETELQGVCDTVLGLLDSHLIKEAGDAESRVFYLKMKGDYYRYLAEVATGDDKKRIIDSARSAYQEAMDISKKEMPPTNPIRLGLALNFSVFHYEIANSPEEAISLAKTTFDEAMADLHTLSEDSYKDSTLIMQLLRDNLTLWT

Source: PMC11752056 (Chemical Science, 2025)
